{
  "source": "ChEMBL document CHEMBL3045854",
  "about": "“Antifungal activity of 4-methyl-6-alkyl-2H-pyran-2-ones” (2006)",
  "key": {"Athelia rolfsii [1]": {"system": "Athelia rolfsii", "assay": "Antifungal activity against Athelia rolfsii in tomato plants grown on fungal infested soil assessed as healthy tomato plants stands at 5 % aqueous emulsion of compound measured 35 days after transplanting", "format": "functional, Agroathelia rolfsii", "outline": "(§1)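 Tomato greenhouse test. S. rolfsii was grown in potato dextrose broth, then held in water at 20 °C for 3-4 weeks. Inoculum was mixed into autoclaved composted soil (10 flasks per 2.5 kg) and kept about 5-7 days at roughly 25 °C. Aqueous emulsion was incorporated at 5.0 mL per 150 cm3 of soil. Wilting and mortality were scored weekly after transplanting and given as the proportion of symptomless plants. Controls were uninfested soil and infested untreated soil; analysed as repeated measures ANOVA.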"}, "Athelia rolfsii [2]": {"system": "Athelia rolfsii", "assay": "Antifungal activity against Athelia rolfsii in tomato plants grown on fungal infested soil assessed as healthy tomato plants stands at 10 % aqueous emulsion of compound measured 35 days after transplanting", "format": "functional, Agroathelia rolfsii", "outline": "as §1"}, "Athelia rolfsii [3]": {"system": "Athelia rolfsii", "assay": "Antifungal activity against Athelia rolfsii in tomato plants grown on fungal infested soil assessed as healthy tomato plants stands at 1 % aqueous emulsion of compound measured 35 days after transplanting", "format": "functional, organism-based", "details": "Agroathelia rolfsii", "outline": "as §1"}, "Athelia rolfsii [4]": {"system": "Athelia rolfsii", "assay": "Antifungal activity against Athelia rolfsii in tomato plants grown on fungal infested soil assessed as healthy tomato plants stands at 1 % aqueous emulsion of compound measured 7 days after transplanting", "format": "functional, Agroathelia rolfsii", "outline": "as §1"}, "[5]": {"system": "Globisporangium debaryanum", "assay": "Antifungal activity against Pythium debaryanum assessed as inhibition of fungal growth", "format": "functional", "details": "read-out: ED50 (the source's name)", "outline": "(§2)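 Poisoned food technique on PDA, final 250, 125, 100, 50, 25 and 10 µg/mL, diluted in acetone from a 1000 µg/mL stock; acetone-only control. A 5 mm × 5 mm plug from the growing edge of a 2-week-old colony was placed at plate centre and incubated at 28 °C until control plates were nearly fully grown. Colony diameter was measured; four replicates per treatment. Inhibition was Abbott-corrected and ED50 taken by probit analysis.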"}, "Pythium aphanidermatum": {"system": "Pythium aphanidermatum", "assay": "Antifungal activity against Pythium aphanidermatum assessed as inhibition of fungal growth", "format": "functional", "details": "read-out: ED50 (the source's name)", "outline": "as §2"}, "Macrophomina phaseolina [6]": {"system": "Macrophomina phaseolina", "assay": "Antifungal activity against Macrophomina phaseolina assessed as inhibition of fungal growth", "format": "functional", "details": "read-out: ED50 (the source's name)", "outline": "as §2"}, "Macrophomina phaseolina [7]": {"system": "Macrophomina phaseolina", "assay": "Antifungal activity against Rhizoctonia bataticola assessed as inhibition of fungal growth", "format": "functional", "details": "read-out: ED50 (the source's name)", "outline": "as §2"}, "Rhizoctonia solani": {"system": "Rhizoctonia solani", "assay": "Antifungal activity against Rhizoctonia solani Nees assessed as inhibition of fungal growth", "format": "functional", "details": "read-out: ED50 (the source's name)", "outline": "as §2"}, "Athelia rolfsii [8]": {"system": "Athelia rolfsii", "assay": "Antifungal activity against Athelia rolfsii assessed as inhibition of fungal growth", "format": "functional", "details": "Agroathelia rolfsii; read-out: ED50 (the source's name)", "outline": "as §2"}},
  "note": "Calls of active or inactive are those of the source. No cut-off for these calls is given here.",
  "data": [
    {"smiles": "CCCCCCc1cc(C)cc(=O)o1", "values": [
      {"measurement": "Activity", "setting": "Athelia rolfsii [1]", "value": "> 60", "unit": "%"},
      {"measurement": "Activity", "setting": "Athelia rolfsii [2]", "value": 92.4, "unit": "%"},
      {"measurement": "Activity", "setting": "Athelia rolfsii [3]", "value": "inactive"},
      {"measurement": "Activity", "setting": "Athelia rolfsii [4]", "value": 20, "unit": "%"},
      {"measurement": "EC50", "setting": "[5]", "value": 14.9, "unit": "µg/mL"},
      {"measurement": "EC50", "setting": "Pythium aphanidermatum", "value": 16.6, "unit": "µg/mL"},
      {"measurement": "EC50", "setting": "Macrophomina phaseolina [6]", "value": 31, "unit": "µg/mL"},
      {"measurement": "EC50", "setting": "Macrophomina phaseolina [7]", "value": 24.5, "unit": "µg/mL"},
      {"measurement": "EC50", "setting": "Rhizoctonia solani", "value": 18.7, "unit": "µg/mL"},
      {"measurement": "EC50", "setting": "Athelia rolfsii [8]", "value": 15.1, "unit": "µg/mL"}
    ]},
    {"smiles": "CCc1cc(C)cc(=O)o1", "values": [
      {"measurement": "EC50", "setting": "[5]", "value": 580, "unit": "µg/mL"},
      {"measurement": "EC50", "setting": "Pythium aphanidermatum", "value": 408, "unit": "µg/mL"},
      {"measurement": "EC50", "setting": "Macrophomina phaseolina [6]", "value": 267, "unit": "µg/mL"},
      {"measurement": "EC50", "setting": "Macrophomina phaseolina [7]", "value": 626, "unit": "µg/mL"},
      {"measurement": "EC50", "setting": "Rhizoctonia solani", "value": 690, "unit": "µg/mL"},
      {"measurement": "EC50", "setting": "Athelia rolfsii [8]", "value": 665, "unit": "µg/mL"}
    ]},
    {"smiles": "CCCCc1cc(C)cc(=O)o1", "values": [
      {"measurement": "EC50", "setting": "[5]", "value": 143, "unit": "µg/mL"},
      {"measurement": "EC50", "setting": "Pythium aphanidermatum", "value": 227, "unit": "µg/mL"},
      {"measurement": "EC50", "setting": "Macrophomina phaseolina [6]", "value": 235, "unit": "µg/mL"},
      {"measurement": "EC50", "setting": "Macrophomina phaseolina [7]", "value": 212, "unit": "µg/mL"},
      {"measurement": "EC50", "setting": "Rhizoctonia solani", "value": 50.1, "unit": "µg/mL"},
      {"measurement": "EC50", "setting": "Athelia rolfsii [8]", "value": 78, "unit": "µg/mL"}
    ]},
    {"smiles": "CCCCC(O)(Cn1cncn1)c1ccc(Cl)cc1Cl", "note": "(stereo not drawn) [HEXACONAZOLE]", "values": [
      {"measurement": "EC50", "setting": "[5]", "value": 12.3, "unit": "µg/mL"},
      {"measurement": "EC50", "setting": "Pythium aphanidermatum", "value": 8.47, "unit": "µg/mL"},
      {"measurement": "EC50", "setting": "Macrophomina phaseolina [6]", "value": 10.5, "unit": "µg/mL"},
      {"measurement": "EC50", "setting": "Macrophomina phaseolina [7]", "value": 4.36, "unit": "µg/mL"},
      {"measurement": "EC50", "setting": "Rhizoctonia solani", "value": 13, "unit": "µg/mL"},
      {"measurement": "EC50", "setting": "Athelia rolfsii [8]", "value": 18.3, "unit": "µg/mL"}
    ]},
    {"smiles": "C/C=C/c1cc(C)cc(=O)o1", "values": [
      {"measurement": "EC50", "setting": "[5]", "value": 95.5, "unit": "µg/mL"},
      {"measurement": "EC50", "setting": "Pythium aphanidermatum", "value": 102, "unit": "µg/mL"},
      {"measurement": "EC50", "setting": "Macrophomina phaseolina [6]", "value": 276, "unit": "µg/mL"},
      {"measurement": "EC50", "setting": "Macrophomina phaseolina [7]", "value": 361, "unit": "µg/mL"},
      {"measurement": "EC50", "setting": "Rhizoctonia solani", "value": 294, "unit": "µg/mL"},
      {"measurement": "EC50", "setting": "Athelia rolfsii [8]", "value": 404, "unit": "µg/mL"}
    ]},
    {"smiles": "Cc1cc(C)oc(=O)c1", "values": [
      {"measurement": "EC50", "setting": "[5]", "value": 1140, "unit": "µg/mL"},
      {"measurement": "EC50", "setting": "Pythium aphanidermatum", "value": 451, "unit": "µg/mL"},
      {"measurement": "EC50", "setting": "Macrophomina phaseolina [6]", "value": 824, "unit": "µg/mL"},
      {"measurement": "EC50", "setting": "Macrophomina phaseolina [7]", "value": 1190, "unit": "µg/mL"},
      {"measurement": "EC50", "setting": "Rhizoctonia solani", "value": 493, "unit": "µg/mL"},
      {"measurement": "EC50", "setting": "Athelia rolfsii [8]", "value": 713, "unit": "µg/mL"}
    ]},
    {"smiles": "CCCCCCCCCc1cc(C)cc(=O)o1", "values": [
      {"measurement": "EC50", "setting": "[5]", "value": 284, "unit": "µg/mL"},
      {"measurement": "EC50", "setting": "Pythium aphanidermatum", "value": 204, "unit": "µg/mL"},
      {"measurement": "EC50", "setting": "Macrophomina phaseolina [6]", "value": 352, "unit": "µg/mL"},
      {"measurement": "EC50", "setting": "Macrophomina phaseolina [7]", "value": 213, "unit": "µg/mL"},
      {"measurement": "EC50", "setting": "Rhizoctonia solani", "value": 130, "unit": "µg/mL"},
      {"measurement": "EC50", "setting": "Athelia rolfsii [8]", "value": 397, "unit": "µg/mL"}
    ]},
    {"smiles": "CCCCCCCCc1cc(C)cc(=O)o1", "values": [
      {"measurement": "EC50", "setting": "[5]", "value": 175, "unit": "µg/mL"},
      {"measurement": "EC50", "setting": "Pythium aphanidermatum", "value": 124, "unit": "µg/mL"},
      {"measurement": "EC50", "setting": "Macrophomina phaseolina [6]", "value": 164, "unit": "µg/mL"},
      {"measurement": "EC50", "setting": "Macrophomina phaseolina [7]", "value": 132, "unit": "µg/mL"},
      {"measurement": "EC50", "setting": "Rhizoctonia solani", "value": 116, "unit": "µg/mL"},
      {"measurement": "EC50", "setting": "Athelia rolfsii [8]", "value": 122, "unit": "µg/mL"}
    ]},
    {"smiles": "CCCCCCCc1cc(C)cc(=O)o1", "values": [
      {"measurement": "EC50", "setting": "[5]", "value": 71.7, "unit": "µg/mL"},
      {"measurement": "EC50", "setting": "Pythium aphanidermatum", "value": 74.6, "unit": "µg/mL"},
      {"measurement": "EC50", "setting": "Macrophomina phaseolina [6]", "value": 82.2, "unit": "µg/mL"},
      {"measurement": "EC50", "setting": "Macrophomina phaseolina [7]", "value": 47, "unit": "µg/mL"},
      {"measurement": "EC50", "setting": "Rhizoctonia solani", "value": 45, "unit": "µg/mL"},
      {"measurement": "EC50", "setting": "Athelia rolfsii [8]", "value": 30.7, "unit": "µg/mL"}
    ]}
  ]
}
